Experimental data published in ChEMBL document CHEMBL1126866, “TSAO analogues. 3. Synthesis and anti-HIV-1 activity of 2',5'-bis-O-(tert-butyldimethylsilyl)-beta-D-ribofuranosyl 3'-spiro-5''-(4''-amino-1'',2''-oxathiole 2'',2''-dioxide) purine and purine-modified nucleosides” (J Med Chem, 1993).

How the values were obtained:
MT4 = assay: Cytotoxic concentration required to inhibit the viability of MT-4 cells; format: functional; conditions: Homo sapiens
In short: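 Mock-infected MT-4 cells (5×10^5 cells/mL) were cultured with serial dilutions of test compound for 5 days. Viable cells were counted by trypan blue staining. CC50 = concentration reducing the number of viable mock-infected MT-4 cells by 50%.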

[1] = Effective concentration required to inhibit HIV-1 induced cytopathicity in MT-4 cells; format: functional, cell-based; conditions: Human immunodeficiency virus 1, MT4
In short: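 MT-4 cells (5×10^5 cells/mL) were infected with HIV-1 at 100 CCID50 per mL of cell suspension and incubated with serial compound dilutions for 5 days. Viable cells were counted by trypan blue staining. EC50 = concentration reducing virus-induced loss of viable MT-4 cells by 50%.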

CCRF-CEM = assay: Effective concentration required to inhibit HIV- induced giant cell formation in CEM cells; format: functional, cell-based; conditions: Homo sapiens
In short: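 CEM cells (5×10^5 cells/mL) were infected with HIV-1 at 100 CCID50 per mL of cell suspension and mixed with compound dilutions. Syncytia were scored microscopically after 4 days. EC50 = concentration reducing syncytium number by 50%.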

[2] = tested on: Human immunodeficiency virus 1; assay: Selectivity index expressed as the ratio of CC50/EC50 of MT-4 cell lines
[3] = tested on: Human immunodeficiency virus 2; assay: Effective concentration required to inhibit HIV-2 induced cytopathicity in MT-4 cells; format: functional, organism-based; conditions: Human immunodeficiency virus 2, MT4

Row | SMILES | EC50 [1] [µM] | EC50 (CCRF-CEM) [µM] | EC50 [3] [µM] | CC50 (MT4) [µM] | Selectivity index [2]
1 | CC(C)(C)[Si](C)(C)OC[C@H]1O[C@@H](n2cnc3ccccc32)[C@H](O[Si](C)(C)C(C)(C)C)[C@]12OS(=O)(=O)C=C2N | 3.1 | – | > 7 | 15 | 4.8
2 | CC(C)(C)[Si](C)(C)OC[C@H]1O[C@@H](n2cnc3c(N)ncnc32)[C@H](O[Si](C)(C)C(C)(C)C)[C@]12OS(=O)(=O)C=C2N | 0.278 | – | > 14 | 13 | 47
3 | CC(C)(C)[Si](C)(C)OC[C@H]1O[C@@H](n2c(=O)[nH]c(=O)c3[nH]cnc32)[C@H](O[Si](C)(C)C(C)(C)C)[C@]12OS(=O)(=O)C=C2N | 2.7 | 2.3 | > 7 | 14 | 5.2
4 | CC(C)(C)[Si](C)(C)OC[C@H]1O[C@@H](n2cnc3[nH]c(=O)[nH]c(=O)c32)[C@H](O[Si](C)(C)C(C)(C)C)[C@]12OS(=O)(=O)C=C2N | 0.358 | 0.126 | > 7 | 13 | 36
5 | Cn1cnc2c(ncn2[C@@H]2O[C@H](CO[Si](C)(C)C(C)(C)C)[C@@]3(OS(=O)(=O)C=C3N)[C@H]2O[Si](C)(C)C(C)(C)C)c1=O | 0.514 | 0.101 | > 150 | > 150 | >292
6 | CC(C)(C)[Si](C)(C)OC[C@H]1O[C@@H](n2cnc3c(N)ncnc32)[C@H](O[Si](C)(C)C(C)(C)C)[C@@]12OS(=O)(=O)C=C2N | > 2.7 | – | > 2.7 | 7.3 | <2.7
7 | CN(C)c1ncnc2c1ncn2[C@@H]1O[C@H](CO[Si](C)(C)C(C)(C)C)[C@@]2(OS(=O)(=O)C=C2N)[C@H]1O[Si](C)(C)C(C)(C)C | 0.389 | 0.646 | > 30 | 15 | 39
8 | COc1ccc(C(Nc2ncnc3c2ncn3[C@@H]2O[C@H](CO[Si](C)(C)C(C)(C)C)[C@@]3(OS(=O)(=O)C=C3N)[C@H]2O[Si](C)(C)C(C)(C)C)(c2ccccc2)c2ccccc2)cc1 | > 100 | – | > 100 | 192 | <1.9
9 | CC(C)(C)[Si](C)(C)OC[C@H]1O[C@@H](n2cnc3ncn([C@@H]4O[C@H](CO[Si](C)(C)C(C)(C)C)[C@@]5(OS(=O)(=O)C=C5N)[C@H]4O[Si](C)(C)C(C)(C)C)c3c2=O)[C@H](O[Si](C)(C)C(C)(C)C)[C@]12OS(=O)(=O)C=C2N | > 150 | – | > 150 | > 150 | <1
10 | COc1ccc(C(Nc2ncnc3c2ncn3[C@@H]2O[C@H](CO[Si](C)(C)C(C)(C)C)[C@]3(OS(=O)(=O)C=C3N)[C@H]2O[Si](C)(C)C(C)(C)C)(c2ccccc2)c2ccccc2)cc1 | > 100 | – | > 100 | 191 | <1.9
11 | CCn1cnc2ncn([C@@H]3O[C@H](CO[Si](C)(C)C(C)(C)C)[C@@]4(OS(=O)(=O)C=C4N)[C@H]3O[Si](C)(C)C(C)(C)C)c2c1=O | 0.604 | 0.172 | > 150 | > 150 | >248

Stronger by EC50 [1], values ahead:

Row | EC50 [1] [µM] | EC50 (CCRF-CEM) [µM] | EC50 [3] [µM] | SMILES | CC50 (MT4) [µM] | Selectivity index [2]
12 | 0.201 | 0.067 | > 100 | Cn1cnc2ncn([C@@H]3O[C@H](CO[Si](C)(C)C(C)(C)C)[C@@]4(OS(=O)(=O)C=C4N)[C@H]3O[Si](C)(C)C(C)(C)C)c2c1=O | 156 | 776
13 | 0.177 | 0.074 | > 7 | CC(C)(C)[Si](C)(C)OC[C@H]1O[C@@H](n2cnc3cncnc32)[C@H](O[Si](C)(C)C(C)(C)C)[C@]12OS(=O)(=O)C=C2N | 13 | 73
14 | 0.173 | – | > 7 | CC(C)(C)[Si](C)(C)OC[C@H]1O[C@@H](n2cnc3ncnc(O)c32)[C@H](O[Si](C)(C)C(C)(C)C)[C@]12OS(=O)(=O)C=C2N | 15 | 86
15 | 0.158 | – | > 7 | CC(C)(C)[Si](C)(C)OC[C@H]1O[C@@H](n2cnc3c(O)ncnc32)[C@H](O[Si](C)(C)C(C)(C)C)[C@]12OS(=O)(=O)C=C2N | 14 | 89
16 | 0.146 | 0.161 | > 7 | CNc1ncnc2c1ncn2[C@@H]1O[C@H](CO[Si](C)(C)C(C)(C)C)[C@@]2(OS(=O)(=O)C=C2N)[C@H]1O[Si](C)(C)C(C)(C)C | 14 | 96
17 | 0.141 | 0.469 | > 30 | COc1ncnc2c1ncn2[C@@H]1O[C@H](CO[Si](C)(C)C(C)(C)C)[C@@]2(OS(=O)(=O)C=C2N)[C@H]1O[Si](C)(C)C(C)(C)C | 21 | 149
